Data on eight compounds can be found in ChEMBL document CHEMBL4251647, “Synthesis, anticancer activity and mechanism of action of new thiazole derivatives” (Eur J Med Chem, 2018).

For data set [1], the system named is HEp-2. Kind of data set: Cytotoxicity against human Hep2 cells assessed as inhibition of cell viability after 72 hrs by MTT assay. Format: functional, cell-based. Conditions: HEp-2, 72 h. Put shortly: (§1)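 MTT assay. Leukaemic lines were seeded at 3 x 10^5 cells/mL and adherent lines at 1 x 10^5 cells/mL, then preincubated 24 h. Compounds were added at 0.098–25.0 µg/mL for 72 h, with MTT for the last 3 h. Formazan was dissolved in DMSO and read at 560 nm. IC50 came from regression; triplicate, two independent experiments.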
For orientation: Tetrazolium dyes change colour on reduction, which living cells bring about.

Data set [2] has as its system NCI-H292. Briefly: Cytotoxicity against human NCI-H292 cells assessed as inhibition of cell viability at 25 ug/ml after 72 hrs by MTT assay relative to control. It counts as functional. Conditions: NCI-H292, 72 h. Put shortly:
(§2)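 Single-concentration MTT screen at 25 µg/mL for 72 h. Seeding was 3 x 10^5 cells/mL (HL-60, K562) or 1 x 10^5 cells/mL (adherent), with 24 h preincubation. MTT was added for the final 3 h, formazan dissolved in DMSO and absorbance read at 560 nm. Results are given as percent inhibition ± SD.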

In data set [3] the test system is HL-60. Kind of data set: Cytotoxicity against human HL60 cells assessed as inhibition of cell viability at 25 ug/ml after 72 hrs by MTT assay relative to control. Format: functional. Conditions: HL-60, 72 h. In outline:
as §2

Data set [4] deals with K562. Kind of data set: Cytotoxicity against human K562 cells assessed as inhibition of cell viability at 25 ug/ml after 72 hrs by MTT assay relative to control. Conditions: K562, 72 h. It counts as functional. Put shortly: as §2
Data set [5] deals with HT-29. Kind of data set: Cytotoxicity against human HT-29 cells assessed as inhibition of cell viability after 72 hrs by MTT assay. Format: functional, cell-based. Conditions: HT-29, 72 h. In outline:
as §1

For data set [6], the system named is K562. Kind of data set: Cytotoxicity against human K562 cells assessed as inhibition of cell viability after 72 hrs by MTT assay. Format: functional, cell-based. The following applies: K562, 72 h. In outline:
as §1

In data set [7] the test system is HL-60. Briefly: Cytotoxicity against human HL60 cells assessed as inhibition of cell viability after 72 hrs by MTT assay. Format: functional, cell-based. The following applies: HL-60, 72 h. Put shortly: as §1
Data set [8] concerns HEp-2. Briefly: Cytotoxicity against human Hep2 cells assessed as inhibition of cell viability at 25 ug/ml after 72 hrs by MTT assay relative to control. Format: functional. The following applies: HEp-2, 72 h. Put shortly: as §2
Data set [9] concerns NCI-H292. Briefly: Cytotoxicity against human NCI-H292 cells assessed as inhibition of cell viability after 72 hrs by MTT assay. Format: functional, cell-based. The following applies: NCI-H292, 72 h. In outline:
as §1

The subject of the next data set is Erythrocyte. Briefly: Hemolytic activity in human erythrocytes after 1 hr by spectrophotometric method. It counts as ADME, cell-based. Put shortly:
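Human erythrocytes as a 2% suspension in 0.85% NaCl with 10 mM CaCl2 were exposed to 0.78–250 µg/mL for 1 h at room temperature. After centrifugation, released haemoglobin in the supernatant was read at 540 nm. Triton X-100 (1%) served as positive control; EC50 is the concentration giving 50% haemolysis.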

A further data set deals with PBMC. Kind of data set: Cytotoxicity against human PBMC cells assessed as inhibition of cell viability after 72 hrs by alamar blue assay. It counts as cell-based. In outline: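 PBMC from healthy donors were grown in RPMI-1640 with 20% FBS and 2% phytohaemagglutinin, then plated at 10^6 cells/mL. After 24 h, compounds (0.048–25 µg/mL, in DMSO) were added for 72 h. Resazurin was added for the final 24 h and absorbance read at 570 and 595 nm as percent of control.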
Background: Resazurin is reduced to fluorescent resorufin, in cell work by metabolically active cells.

Data set [10] has as its system HT-29. Briefly: Cytotoxicity against human HT-29 cells assessed as inhibition of cell viability at 25 ug/ml after 72 hrs by MTT assay relative to control. Format: functional. Conditions: HT-29, 72 h. Put shortly:
as §2

Data set [11] deals with K562. Kind of data set: Cytotoxicity against human K562 cells assessed as inhibition of cell viability after 24 hrs by MTT assay. Conditions: K562, 24 h. Format: functional, cell-based. In outline: (§3)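 K562 cells (3 x 10^5 cells/mL, RPMI-1640 with 10% FBS) were treated with serial dilutions for 24 or 48 h. Viability was read by MTT (absorbance at 560 nm after DMSO solubilisation), and IC50 was obtained by regression.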

Data set [12] can be described thus: Selectivity index, ratio of IC50 for human PBMC to IC50 for human K562 cells. It counts as toxicity. Conditions: human PBMC and human K562 cells, read-out: Ratio IC50. In outline: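 Ratio of IC50 in PBMC (Alamar blue, 72 h) to IC50 in K562 cells (MTT, 72 h), calculated as SI = IC50(PBMC)/IC50(K562).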
Data set [13] deals with K562. Kind of data set: Cytotoxicity against human K562 cells assessed as inhibition of cell viability by MTT assay. Format: functional, cell-based. The following applies: TDE = time-dependent effect.
Data set [14] deals with K562. Kind of data set: Cytotoxicity against human K562 cells assessed as inhibition of cell viability after 48 hrs by MTT assay. Conditions: K562, 48 h. It counts as functional, cell-based. Put shortly: as §3
Data set [15] has as its system K562. Briefly: Cell cycle arrest in human K562 cells assessed as accumulation at S-phase at 0.2 uM after 48 hrs by flow cytometry (reference value: 17.39 +/- 0.84%). It counts as functional. In outline: (§4)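 K562 cells seeded at 3 x 10^5 cells/mL in RPMI-1640 and exposed 48 h at 37 °C, 5% CO2. Cells were stained with propidium iodide (Guava cell cycle kit) and 5,000 events acquired by flow cytometry. Vehicle control was 0.1% DMSO. Two independent experiments, each in triplicate.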

Data set [16] concerns K562. Briefly: Cell cycle arrest in human K562 cells assessed as accumulation at G2/M-phase at 0.2 uM after 48 hrs by flow cytometry (reference value: 35.97 +/- 1.94%). Format: functional. In outline: as §4
In data set [17] the test system is K562. Kind of data set: Cell cycle arrest in human K562 cells assessed as accumulation at G1-phase at 0.2 uM after 48 hrs by flow cytometry (reference value: 45.54 +/- 1.34%). It counts as functional. Put shortly: as §4
In general terms: A flow cytometer gives signals particle by particle.

Data set [18] concerns K562. Kind of data set: Induction of mitochondrial membrane potential depolarization in human K562 cells at 0.5 uM after 48 hrs by Rho-123 staining based flow cytometry (reference value: 12.24 +/- 0.61%). Format: functional.
The subject of data set [19] is K562. Briefly: Induction of DNA damage in human K562 cells at 0.5 uM after 48 hrs by propidium iodide staining based flow cytometry (reference value: 3.62 +/- 0.37%). Format: functional.

Regarding `COc1ccc(-c2csc(N/N=C/c3ccc(C(F)(F)F)cc3)n2)cc1`, the IC50 with HEp-2 [1] was 11.3 µM; in the data set with HT-29 [5] it was 22.7 µM; with K562 [6], over 66.2 µM; in the data set with HL-60 [7] it was 3.67 µM; in the data set with NCI-H292 [9], over 66.2 µM; in the data set with PBMC, 130 µM. Further, the inhibition at 25 µg/mL was found to be 68.5% in the data set with NCI-H292 [2]; 89.1% in the data set with HL-60 [3]; 61.5% in the data set on K562 [4]; 78.2% in the data set with HEp-2 [8]; 76.2% in the data set with HT-29 [10]. Further, the EC50 with Erythrocyte is over 250 µg/mL.
Take `CNC(=S)N/N=C/c1ccc(C(F)(F)F)cc1`: the half-inhibitory concentration (IC50) was 12.6 µM in the data set on HEp-2 [1]; 5.06 µM in the data set with HT-29 [5]; 13.2 µM with K562 [6]; 17.2 µM with HL-60 [7]; 20.8 µM in the data set on NCI-H292 [9]; 93.3 µM in the data set with PBMC. The inhibition at 25 µg/mL was determined as 93.3% in the data set with NCI-H292 [2]; 94.6% in the data set on HL-60 [3]; 82.6% in the data set on K562 [4]; 88.1% in the data set on HEp-2 [8]; 88.7% in the data set with HT-29 [10]. For the same compound, the EC50 with Erythrocyte is over 250 µg/mL.
Consider `O=[N+]([O-])c1ccc(-c2csc(N/N=C/c3ccc(C(F)(F)F)cc3)n2)cc1`, for which the IC50 with HEp-2 [1] was 27.3 µM; with HT-29 [5] it was over 63.6 µM; with K562 [6] it was 16.9 µM; in the data set with HL-60 [7], 11.5 µM; with NCI-H292 [9] it was 7.41 µM; in the data set on PBMC, 53.2 µM. In addition, the inhibition at 25 µg/mL with NCI-H292 [2] amounted to 96.3%; in the data set with HL-60 [3] it was 80.2%; with K562 [4], 87.2%; in the data set on HEp-2 [8], 90%; with HT-29 [10] it was 59.3%. In the data set on Erythrocyte, this compound returned an EC50 of over 250 µg/mL.
With `Cn1c(-c2ccc([N+](=O)[O-])cc2)cs/c1=N/N=C/c1ccc(C(F)(F)F)cc1`, the IC50 in the data set with HEp-2 [1] was 26.4 µM; in the data set on HT-29 [5] it was 47.8 µM; in the data set on K562 [6] it was over 61.4 µM; with HL-60 [7], 11.8 µM; with NCI-H292 [9], over 61.4 µM; with PBMC, 140 µM. Further, the inhibition at 25 µg/mL is 44.1% with NCI-H292 [2]; 83.2% in the data set on HL-60 [3]; 59.8% with K562 [4]; 84.8% in the data set with HEp-2 [8]; 75.1% in the data set with HT-29 [10]. Besides, the EC50 in the data set with Erythrocyte is over 250 µg/mL.
With `N=C(S)N/N=C/c1ccc(C(F)(F)F)cc1`, the IC50 in the data set with HEp-2 [1] was 6.27 µM; in the data set on K562 [11], over 101 µM; in the data set with HT-29 [5] it was 9.02 µM; with K562 [6], 6.42 µM; in the data set on HL-60 [7], 12.7 µM; with NCI-H292 [9] it was 10.8 µM. Also, the results for the IC50 in the data set on PBMC and with K562 [14] were 80.2 µM and 34 µM, respectively. The inhibition at 25 µg/mL in the data set on NCI-H292 [2] turned out to be 89.5%; with HL-60 [3], 95.3%; in the data set with K562 [4] it was 87.2%; with HEp-2 [8], 91.8%; in the data set on HT-29 [10], 85.4%. In addition, the selectivity ratio in [12] was found to be 12.5. Also, the Activity entry with K562 [13] was “Tde”. Moreover, in the data set with Erythrocyte, the EC50 was over 250 µg/mL.
With `FC(F)(F)c1ccc(/C=N/Nc2nc(-c3ccc(Cl)c(Cl)c3)cs2)cc1`, the IC50 with HEp-2 [1] is 10.4 µM; in the data set on HT-29 [5], 12.2 µM; in the data set on K562 [6] it was over 60.1 µM; in the data set on HL-60 [7], 4.23 µM; in the data set with NCI-H292 [9], 6.57 µM; with PBMC, 65.6 µM. Besides, the inhibition at 25 µg/mL with NCI-H292 [2] was determined as 98.2%; in the data set with HL-60 [3] it was 96.4%; with K562 [4] it was 47.8%; with HEp-2 [8], 83.5%; with HT-29 [10], 84%. In the data set with Erythrocyte, this compound yielded an EC50 of over 250 µg/mL.
On to `COc1cccc2c1C(=O)c1c(O)c3c(c(O)c1C2=O)C[C@@](O)(C(=O)CO)C[C@@H]3O[C@H]1C[C@H](N)[C@H](O)[C@H](C)O1` [DOXORUBICIN], for which the IC50 in the data set with HEp-2 [1] turned out to be 1.21 µM; in the data set with HT-29 [5], 0.69 µM; in the data set on K562 [6], 1.38 µM; in the data set on HL-60 [7], 0.19 µM; in the data set on NCI-H292 [9] it was 0.19 µM; in the data set with PBMC, 0.38 µM. The Activity is 10.67% in the data set with K562 [15]; 81.29% with K562 [16]; 9.53% in the data set on K562 [17]; 23.6% in the data set on K562 [18]; 19.69% in the data set with K562 [19].
In the case of `O=[N+]([O-])c1cccc(-c2csc(N/N=C/c3ccc(C(F)(F)F)cc3)n2)c1`, the IC50 in the data set with HEp-2 [1] was found to be 34.2 µM; in the data set with HT-29 [5], 23.9 µM; in the data set on K562 [6], 10.2 µM; in the data set on HL-60 [7], 29.3 µM; with NCI-H292 [9], 22.8 µM; in the data set with PBMC, 151 µM. Besides, the inhibition at 25 µg/mL with NCI-H292 [2] amounted to 75.1%; with HL-60 [3], 77.4%; in the data set with K562 [4], 75.5%; with HEp-2 [8], 84.3%; with HT-29 [10], 79.4%. Moreover, the EC50 in the data set on Erythrocyte was over 250 µg/mL.

The term IC50 denotes the concentration needed to halve the response being measured. As usually defined, the inhibition is the percentage by which the read-out fell short of the control. As usually defined, the EC50 is the concentration giving half of the maximal effect. Low readings indicate higher potency in that assay, high ones lower potency in that assay.
